High-throughput results from PubChem BioAssay.
Rows were chosen to be rich in hits. Some 2.8% of all compounds tested hit in one or more screens of this group.
SIRT5 block: SIRT5 desuccinylase inhibitors, primary screen, biochemical, fluorescence imaging, single point, set 5; inhibition, % at 15 µM; 1.1% of 330,000 active; Purified SirT5, succinyl-peptide AMC, trypsin-coupled fluorescence; NAD-dependent protein deacylase sirtuin-5, mitochondrial (Homo sapiens), Q9NXA8; AID 652115, 2013; in the data active means inhibition above about 15%; inconclusive means no clear call, values can overlap the other calls
DENV2 CPE: inhibitors of DENV2 cytopathic effect, primary screen, cell-based, plate reader, single concentration. CPE inhibition, % at 9.99 µM. DENV2-infected cells, cytopathic effect rescue. 1.7% of 350,000 active; in the data active means CPE inhibition above about 20%, passing the limit was not always enough; inconclusive means no clear call, values can overlap the other calls; tested in BHK-21 cells;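 further: 0% = median of neutral control wells and 100% = median of positive control wells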
E-sel inducer: E-selectin induction in HUVECs, primary screen, imaging, HUVEC, immunofluorescence imaging, single point; P16581; activation, % at 7.58 µM; AID 686992, 2013; normalized: neutral wells 0, TNF-alpha wells 100; 0.37% of 260,000 active;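 active means mean E-selectin-positive cell signal at least 10% of the positive control, reached in at least 60% of replicates, without over 20% cell loss; inconclusive means no rule given, readout overlaps actives, possibly toxicity-flagged; inactive means the rest, including those meeting only one limit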
Target sequence (P16581 whole entry, looked up): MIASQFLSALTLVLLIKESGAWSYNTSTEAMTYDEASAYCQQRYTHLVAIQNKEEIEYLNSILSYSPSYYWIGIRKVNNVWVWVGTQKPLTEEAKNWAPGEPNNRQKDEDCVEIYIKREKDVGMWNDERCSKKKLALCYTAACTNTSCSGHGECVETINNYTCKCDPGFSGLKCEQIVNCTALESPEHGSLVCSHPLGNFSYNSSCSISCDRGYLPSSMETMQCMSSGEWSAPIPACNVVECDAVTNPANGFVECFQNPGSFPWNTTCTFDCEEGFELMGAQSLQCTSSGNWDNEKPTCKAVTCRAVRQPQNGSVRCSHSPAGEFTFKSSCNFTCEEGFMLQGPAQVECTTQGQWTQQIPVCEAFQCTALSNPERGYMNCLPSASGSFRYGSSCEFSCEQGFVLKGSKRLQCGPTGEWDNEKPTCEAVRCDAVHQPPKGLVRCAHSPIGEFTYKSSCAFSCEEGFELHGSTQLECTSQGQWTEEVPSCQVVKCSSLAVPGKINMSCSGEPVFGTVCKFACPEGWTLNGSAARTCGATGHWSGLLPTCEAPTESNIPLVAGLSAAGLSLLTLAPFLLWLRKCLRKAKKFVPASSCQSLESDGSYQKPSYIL
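material = human umbilical vein endothelial cells (HUVEC), E-selectin induction | quantity = 3,000 cells/well | medium = EGM-2 growth medium on 0.1% gelatin-coated wells | technique = immunofluorescence imaging | read-out basis = % PE-positive cells | control set = TNF-alpha positive control, DMSO neutral control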
* = called active by the depositor; ? = inconclusive; / = no result shown; ! = not confirmed by another sample.

SMILES	SIRT5 block	DENV2 CPE	E-sel inducer
Cc1noc(C)c1NC(=O)Nc1cccc2c1O[C@@H](CN(C)C(=O)NC(C)C)[C@H](C)CN([C@H](C)CO)C2=O	-6	2	0
C[C@H]1CN([C@@H](C)CO)C(=O)c2cccc(NC(=O)c3nc4ccccc4s3)c2O[C@H]1CN(C)CC1CC1	-1	14	0
COc1cccc(S(=O)(=O)N2CCCCN3[C@H](CO)[C@@H](c4ccc(C#CC(C)C)cc4)[C@@H]3C2)c1	0	3	-1
O=C(C[C@@H]1C[C@H]2c3cc(NC(=O)Nc4ccccc4F)ccc3O[C@H]2[C@H](CO)O1)NCC1CC1	22*	27*	0
C[C@@H]1CN([C@H](C)CO)C(=O)c2cc(NC(=O)c3ccncc3)ccc2O[C@H]1CN(C)Cc1ccc(C(=O)Nc2ccccc2N)cc1	0	-3	0
CC(=O)N(C)C[C@H]1Oc2cc(-c3cccnc3)ccc2S(=O)(=O)N([C@H](C)CO)C[C@H]1C	1	-6	-1
COCC#Cc1cnc2c(c1)C(=O)N([C@@H](C)CO)C[C@H](C)[C@@H](CN(C)S(=O)(=O)c1ccccc1)O2	-1	19	-1
C[C@@H]1CCCCO[C@H](CN(C)C(=O)Nc2ccc(F)cc2)[C@H](C)CN([C@H](C)CO)C(=O)c2cc(NC(=O)Nc3ccc(F)cc3)ccc2O1	0	-1	/
Cc1cc(C)cc(C(=O)N(C)C2CCCN(Cc3ccccc3F)C2)c1 (centres undefined)	9	12	/
Cn1c(C(=O)N/N=C/c2ccccc2)cc2ccccc21	-4	88*	/
CN1CCN(c2ccc3c(c2)OC[C@@H](Cc2ccccc2)NS3(=O)=O)CC1	-2	-6	1
Cc1ncc(CN2CCC(CO)(CCOc3ccccc3)CC2)s1	-3	-1	-1
Cc1ccc(S(=O)(=O)N(C)C[C@H]2Oc3cc(C#Cc4ccncc4)ccc3S(=O)(=O)N([C@@H](C)CO)C[C@H]2C)cc1	18*	64*	/
CC=Cc1ccc2n(c1=O)C[C@@H]1[C@@H](CO)[C@H](C(=O)N3CCCCC3)N(C(=O)CC)[C@H]21 (mixture of isomers)	-4	-7	0
C/C=C/c1ccc(C2[C@H]3CNC[C@@H]2N3S(=O)(=O)c2ccccc2C)cc1 (some centres undefined)	2	20*!	0
COc1ccc2c3c(n(C)c2c1)[C@H](CO)N(Cc1ccccc1)CC31CN(C)C1	-4	0	0
O=S1(=O)N[C@@H](Cc2ccccc2)COc2cc(N3CCOCC3)ccc21	-3	54*	0
COc1cccc(-c2cnc3c(NC=O)cc(-c4ccncc4)cn23)c1	/	65*	-1
C[C@H](CO)N1C[C@H](C)[C@@H](CN(C)S(=O)(=O)c2ccc3ccccc3c2)OCc2cnnn2CCCC1=O	21*!	-5	-1
N#C[C@@H]1[C@@H](c2ccc(C#Cc3ccccc3F)cc2)[C@H](CO)N1C(=O)C1CCC1	2	30*	0
COCC(=O)N(C)C[C@@H]1Oc2ncc(-c3ccc(C#N)cc3)cc2C(=O)N([C@H](C)CO)C[C@H]1C	-4	-3	-1
COc1cccc(C#Cc2ccc3c(c2)[C@H]2[C@H](CCN2C(=O)c2ccc4c(c2)OCO4)[C@H](CO)N3)c1	6	-1	/
CCNC(=O)C[C@H]1CC[C@@H]2[C@H](COC[C@@H](O)CN2C(=O)Nc2c(C)noc2C)O1	-3	-5	0
C[C@@H]1CN([C@H](C)CO)C(=O)c2cc(-c3ccncc3)cnc2O[C@@H]1CN(C)C(=O)NC1CCCC1	-2	8	0
COc1ccc(NC(=O)Nc2ccc3c(c2)C(=O)N([C@@H](C)CO)C[C@H](C)[C@H](CN(C)S(=O)(=O)c2ccc(F)cc2)OCCCC[C@@H](C)O3)cc1	7	-1	/
SMILES	SIRT5 block	DENV2 CPE	E-sel inducer
CCC(C)NC(=O)CN1C(=O)CC(C)(C)S(=O)(=O)c2ccccc21 (centres undefined)	-5	6	0
COc1ccc(Nc2c(-c3ccc(C)cc3)nc3cnccn23)cc1	18*	1	0
O=C(c1ccccc1)N1CCCC(C(=O)N2CCCCC2)C1 (centres undefined)	-5	-4	/
CCCc1cn(CC[C@H]2CC[C@@H](NC(=O)C3CCCC3)[C@@H](CO)O2)nn1	4	-5	0
COC(=O)c1ccc2nc(-c3ccc(C)cc3)c(CC(C)(C)C)n2c1	15*	-2	0
CCCCC[C@@H](/C=C/C1C(=O)C=C[C@H]1C/C=C\CCCC(=O)OC)OC(C)=O (some centres undefined)	3	25*	/
CO[C@H]1CN(C)C(=O)c2cc(NC(C)=O)ccc2OC[C@@H](C)N(Cc2nccs2)C[C@H]1C	-2	5	0
